Test results taken from ChEMBL document CHEMBL4513216, “Probing the Open Global Health Chemical Diversity Library for Multistage-Active Starting Points for Next-Generation Antimalarials” (ACS Infect Dis, 2020).

Test: Toxicity liver stage against HepG2, at 10uM
Format: cell-based
Set-up: test concentration 10 uM, cell line HepG2-A16-CD81EGFP
Conditions: human, HepG2-A16-CD81EGFP cells; read-out: INHIBITION
Method in brief: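 Uninfected HepG2-A16-CD81EGFP cells, 3 × 10^3 per well, 1536-well, plated on prespotted compound at 10 μM final, parasite-free screening media added to match infected plates; puromycin 10 μM positive, DMSO 0.5% negative; run in parallel with 48 h PbLuc assay at 37 °C, 5% CO2; viability by CellTiter-Glo luminescence, normalized to controls.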

| SMILES | cytotoxicity at 10 µM [%] |
| --- | --- |
| CSc1ccccc1C(=O)C1CCCN(Cc2ccccn2)C1 (stereo not given) | -6.12 |
| CSCCC(=O)N1CC[C@@H](N2CCN(c3ccccc3F)CC2)[C@H](O)C1 | -91.4 |
| CC(C)(C)CC(=O)N1CC[C@H]2NC(=O)N(Cc3ccccc3)C(=O)[C@H]21 | -0.171 |
| CCc1noc(-c2cccc(OCC(=O)NC(C)C)c2)n1 | -6.53 |
| COCCCNC(=O)Cn1c(C)cc(=O)n2nc(-c3cccs3)nc12 | 2.05 |
| Cc1ccc2oc(SCC(=O)NC(C)(C)C)nc2n1 | -0.3 |
| O=C1COc2cc(S(=O)(=O)NCCC3=CCCCC3)c(Cl)cc2N1 | 18.6 |
| CCCS(=O)(=O)N1CC(=O)N(CCCc2ccccc2)CC(O)C1 (stereo not given) | -17 |
| COC(=O)CNC(=O)Cn1ccc2cccc(OC)c21 | -34.9 |
| Cc1ccccc1NC(=O)NCC(C)(O)c1cccs1 (stereo not given) | 8.5 |
| O=C(c1cc(C2CC2)on1)N1CCC(Oc2ncccc2Cl)CC1 | 5.37 |
| O=C1[C@@H]2CCN(CC3CC3)C[C@@H]2OCCN1c1ccsc1 | 10.5 |
| CC1c2ncc(Cn3cncn3)n2CCN1C(=O)N(C)C (stereo not given) | 0.267 |
| COCC(=O)N1CC[C@H]2OCC[C@@]2(c2nc(C)no2)C1 | -0.461 |
| CSc1ccc(NC(=O)Nc2ccc3c(c2)N(S(C)(=O)=O)CC3)cc1 | 48.5 |
| CN(Cc1ccccn1)C(=O)[C@]12COC[C@H]1CN(Cc1cnn(C)c1)C2 | -9.74 |
| CN1CCCc2c1nc1c(c2N)CCC1 | 10.2 |
| Cc1cnc(NC(=O)C(C)n2ccc(C(F)(F)F)n2)s1 (stereo not given) | 1.75 |
| O=S(=O)(c1cc(F)ccc1F)n1cc(Cl)cn1 | 4.52 |
| CN(CCc1cn[nH]c1)C(=O)CCc1ccc(Cl)cc1 | 1.82 |
| COc1ccccc1C1Cn2c(C)cnc2CN1Cc1ccc(C)nc1 (stereo not given) | -3.18 |
| O=C(c1ccccn1)N1Cc2ccccc2OC2(CCOCC2)C1 | -12.9 |

| SMILES | cytotoxicity at 10 µM [%] |
| --- | --- |
| Cc1nc(C(=O)N(C)[C@@H]2CCC[C@@H](Oc3ccccc3)[C@@H]2O)co1 | -22.6 |
| CC(C)S(=O)(=O)N1CCC(c2cc3n(n2)[C@@H](C(F)(F)F)C[C@@H](C)N3)CC1 | -13.5 |
| CSCC[C@@H]1CN2CCC[C@H]2CN1Cc1cn(C)nc1C | -11.3 |
| COCC(=O)N1CCCCC1c1ccnc(Nc2ncc(C)s2)n1 (stereo not given) | -10.6 |
| CS(=O)(=O)c1snnc1C1CCN(Cc2cccnc2)CC1 | -11.2 |
| O=C(NCCCn1cccn1)C1COCC(=O)N1Cc1ccccc1 (stereo not given) | -8.57 |
| Cc1ccccc1-n1ccnc1S(=O)(=O)Cc1nsc(N(C)C)n1 | 2.56 |
| COc1ccc(-n2cc(CNC(=O)c3ccc[nH]3)nn2)cc1 | -10.9 |
| Clc1cc(Cl)cc(CN2CCC(NCc3ncc[nH]3)CC2)c1 | 18.4 |
| CC(C)c1ccc(CNC(c2ccc(F)cn2)C(C)C)cc1 (stereo not given) | -4.45 |
| Cc1nc(COC(=O)c2cccc3c2OCCO3)cs1 | 1.4 |
| COC1CCN(S(=O)(=O)N2CCCC2c2ccco2)CC1 (stereo not given) | 11 |
| CCC(C#N)NC(=O)CCCOc1cccc(C(C)=O)c1 (stereo not given) | -35.1 |
| CCc1csc(C2CCCN(C(=O)c3ccc(=O)n(C)n3)C2)n1 (stereo not given) | -44.1 |
| O=C1CN(c2ccc(C(=O)N3CCc4ccccc43)cn2)CCN1 | 2.66 |
| CCCn1nnnc1COC(=O)C1COc2ccccc2O1 (stereo not given) | 3.72 |
| O=C1N(CC2CC2)C(c2cncs2)NC12CCCC2 (stereo not given) | -3.84 |
| O=C(Nc1ccccc1)C1CCN(C(=O)COc2ccccc2F)CC1 | 8.94 |
| CC(C)N(C)CC(=O)Nc1ccc(-n2ccc(C(N)=O)n2)cc1 | -3.54 |
| CN(Cc1cccc(C(N)=O)c1)c1ncc(C(N)=O)cc1Cl | -3.73 |
| CN(Cc1ccc2c(c1)OCO2)C(=O)c1ccn(C)c(=O)c1 | 3.01 |
| OC(CN1CC(n2cccn2)C1)c1ccc2c(c1)OCCO2 (stereo not given) | -19 |

| SMILES | cytotoxicity at 10 µM [%] |
| --- | --- |
| Clc1cnccc1N1CCC(OC2CCOCC2)CC1 | -0.439 |
| COc1ccc(OC)c(C(C)NC(=O)Nc2nnc(C)s2)c1 (stereo not given) | 14.7 |
| c1ccc(-c2nc(CNC3CCCN(c4cccnn4)C3)no2)cc1 (stereo not given) | 15.9 |
| COc1ccc(CNC(=O)NCc2nc(C)c(C)s2)cn1 | 8.73 |
| CCN(Cc1ccoc1)C(=O)NC1CCN(CC2CCCC2)CC1 | -6.11 |
| CN(Cc1ccccc1NCc1cccnc1)C(=O)c1cccs1 | 0.205 |
| CCN(Cc1ccoc1)C(=O)c1cc2c(c(S(N)(=O)=O)c1)CCC2 | -4.97 |
| Cn1cc(CCNC(=O)C2(c3cccc(Cl)c3)CC2)cn1 | 0.33 |
| CCOc1ccc(CNC(=O)N(C)Cc2ncnn2C)cc1C | -16 |
| Cc1ccc(C2CCCCCN2CCCS(C)(=O)=O)o1 (stereo not given) | -4.3 |
| CN(Cc1cnn(C)c1)C(CO)c1cccc(Br)c1 (stereo not given) | -2.86 |
| O=C(CNc1cccc(CC(F)(F)F)c1)NCc1ccco1 | -46.3 |
| CN(C)Cc1ccc(CNC(=O)NCC2(C)CCCS2)cc1 (stereo not given) | -12.9 |
| CC(C)n1nccc1NC(=O)CN1CCc2sccc2C1 | 0.583 |
| CCOC(C)c1noc(CN(C)C(=O)c2ccncc2)n1 (stereo not given) | 14.5 |
| O=C(NC1CCc2ccccc2C1)N1CCN(C(=O)C2CCC2)CC1 (stereo not given) | -5.59 |
| CN(C(=O)c1cccc(C(=O)NS(C)(=O)=O)c1)c1ccccc1 | -2.35 |
| O=C(c1cnccn1)N1CCc2ncc(CN3CCOCC3)n2CC1 | -77 |
| CCOC[C@@H]1CCC[C@@]12CN(Cc1cccnc1)CCO2 | -65.7 |
| O=C(c1cccs1)N1CCC2(CC1)CN(c1cncnc1)C(=O)CO2 | -67.7 |
| Cc1cc(C(=O)N2CC[C@H]3C[C@H](c4ccncn4)O[C@@H]3C2)c(C)[nH]1 | -70.1 |
| Nc1cc(C(=O)N2CCCC(C(=O)CCc3ccccc3)C2)ccn1 (stereo not given) | -6.97 |

| SMILES | cytotoxicity at 10 µM [%] |
| --- | --- |
| Cc1nn(CC(=O)O)c(C)c1NS(=O)(=O)c1cc2ccccc2s1 | -7.07 |
| Cc1ccc2cc(CN(C)Cc3ccncn3)c(=O)[nH]c2c1 | 10.3 |
| Cn1cc(CN2CCC(Cn3cc(-c4ccccc4)nn3)CC2)cn1 | 9.47 |
| c1ccc(-c2nc3c(c(NCc4n[nH]c5c4CCC5)n2)CCNC3)cc1 | -12.8 |
| Cc1nc(C2CCCNC2)cc(N(Cc2nccn2C)C2CC2)n1 (stereo not given) | -3.42 |
| CN(CCc1cnn(C)c1)C(=O)C(c1ccccc1F)N(C)C (stereo not given) | 3.11 |
| O=C(NCCCO)c1cnc(-c2ccccc2)nc1O | -7.11 |
| CCCc1nc(C)c(CNc2nc(C)nc3oc(C)nc23)s1 | -44.6 |
| c1ccc(Oc2nccc3occc23)c(CN2CCCCC2)c1 | -10.1 |
| CCCC(=O)N(Cc1ccncc1)C(C)CC (stereo not given) | 9.66 |
| COc1cccc(OCCN2CC[C@@](O)(C3CCOCC3)[C@H](C)C2)c1 | -7.03 |
| OCc1ccc(CN2CCC(n3cc(C4CCCCC4)nn3)CC2)o1 | 1.02 |
| Cc1nccn1CCN(C)C(=O)C1CCN(C(=O)C2CCCC2)CC1 | -4.06 |
| CC[C@@H](CO)NC(=O)c1cc(COc2ccc(OC)cc2Cl)[nH]n1 | -34.4 |
| O=C(Nc1ccc(S(=O)(=O)Nc2ccccc2)cc1)N1CCCC1 | 10.9 |
| COC(=O)NCC(=O)N(C)Cc1csc(-c2cccs2)n1 | -2.67 |
| Nc1nc2c(c(N3CCCC(CN4CCCC4=O)C3)n1)CCNCC2 (stereo not given) | 14.6 |
| CC(C)(O)CCc1cccc(C(=O)N[C@H](C(N)=O)c2ccccc2)c1 | -4.21 |
| CN(Cc1cn(C2CCNCC2)nn1)CC1CCCO1 (stereo not given) | -4.76 |
| c1ccc2c(c1)CC(N1CCCN(Cc3cccc4nonc34)CC1)C2 | -2.37 |
| CC(C)Oc1ccc(CNC(=O)NCC(C)(C)C(N)=O)cc1F | -24.8 |
| CCc1ccc(CNc2cc(N3CCCC3CO)ncn2)s1 (stereo not given) | -13 |

| SMILES | cytotoxicity at 10 µM [%] |
| --- | --- |
| COc1ncccc1NC(=O)NC1CCOc2ccccc21 (stereo not given) | -7.62 |
| Cc1ccc(C(=O)N2CCC(Oc3ccc(F)cc3F)CC2)c(=O)[nH]1 | 7.63 |
| O=C(Cc1n[nH]c2ccccc12)N1CCC(Nc2cccnn2)CC1 | -7.44 |
| Cc1cnn(CC2CCCN2C(=O)c2cnc3n[nH]c(C)c3c2)c1 (stereo not given) | 8.73 |
| CC(C)c1nnc2n1CCN(C(=O)c1ccc(CN(C)C)cc1)C2 | 5.2 |
| Cc1nnc(N2CCC(CN(C)C(C)C)CC2)c(C#N)c1C | 3.63 |
| c1nc(CCC2CCCN2)cc(N2CCCOCC2)n1 (stereo not given) | 3.91 |
| O=C(NCC1OCCc2cn(CC3CCOCC3)nc21)c1ccsc1 (stereo not given) | 4.84 |
| CN(Cc1cccnc1)C1CC2(CCN(c3ncc(F)cn3)CC2)C1 | 18 |
| FC1(F)CCN(Cc2ccncc2)CC12CCN(Cc1ccccn1)C2 (stereo not given) | 10.2 |
| c1ccn(Cc2noc3c2CN(Cc2ccsc2)CC3)c1 | 9.37 |
| Cn1cnc(S(=O)(=O)N2C[C@H]3CN(Cc4cccnc4)C[C@H]3C2)c1 | 8.46 |
| CN(C)c1ncc(C2Nc3cc(Cl)ccc3C3=NCCCN32)cn1 (stereo not given) | -32 |
| Cc1cc(S(=O)(=O)NCC(C)(C)N)c(F)cc1F | 3.8 |
| c1cc(COC[C@]23COC[C@H]2CN(CC2CCC2)C3)ccn1 | -77.1 |
| Cn1cc(C2CC(=O)NC23CCN(CC2CC2)CC3)cn1 (stereo not given) | -7.28 |
| COCCN1C(=O)CCC12CCCN(Cc1nccs1)CC2 (stereo not given) | -85.1 |
| Cn1nnc2c1C(COCc1ccccn1)CN(Cc1ccoc1)C2 (stereo not given) | 5.94 |
| CN1CC(=O)N(c2ccccc2)CC12CCN(CC1CC1)C2 (stereo not given) | 4.42 |
| c1ccc(CN2C[C@@H]3COC[C@]3(COCc3ccncc3)C2)nc1 | -76.1 |
| CO[C@@H]1CCN(S(=O)(=O)c2cn(C)cn2)[C@H]1Cc1cnn(C)c1 | 4.56 |
| O=C(Nc1ccccc1)N1C2CCC(O)(CC2)C1CN1CCOCC1 (stereo not given) | 10 |
